Results: ChEMBL document CHEMBL3872218, “Synthesis and T-type calcium channel-blocking effects of aryl(1,5-disubstituted-pyrazol-3-yl)methyl sulfonamides for neuropathic pain treatment” (Eur J Med Chem, 2016)

Assays:
Rattus norvegicus [1] = assay: Antineuropathic pain activity in rat spinal nerve ligation model assessed as effect on mechanical allodynia by measuring frequency of paw withdrawal at 100 mg/kg, po measured at 1 hr relative to gabapentin; format: functional
Outline: (§1)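 Spinal nerve ligation rats tested 2 weeks after nerve surgery, 100 mg/kg oral, n = 4 per group. Behaviour re-tested at 1, 3 and 5 h after dosing. Mechanical allodynia: von Frey filament applied five times, every 3–4 s, to the hind paw on a wire mesh floor. Cold allodynia: acetone applied to the plantar hind paw on a metal mesh floor.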

[2] = target: T1, Voltage-dependent T-type calcium channel subunit alpha-1G (Homo sapiens, UniProt O43497); assay: Inhibition of Cav3.1 alpha1G (unknown origin) expressed in HEK293 cells by whole-cell patch clamp method; format: cell-based
T1 sequence (O43497 whole entry): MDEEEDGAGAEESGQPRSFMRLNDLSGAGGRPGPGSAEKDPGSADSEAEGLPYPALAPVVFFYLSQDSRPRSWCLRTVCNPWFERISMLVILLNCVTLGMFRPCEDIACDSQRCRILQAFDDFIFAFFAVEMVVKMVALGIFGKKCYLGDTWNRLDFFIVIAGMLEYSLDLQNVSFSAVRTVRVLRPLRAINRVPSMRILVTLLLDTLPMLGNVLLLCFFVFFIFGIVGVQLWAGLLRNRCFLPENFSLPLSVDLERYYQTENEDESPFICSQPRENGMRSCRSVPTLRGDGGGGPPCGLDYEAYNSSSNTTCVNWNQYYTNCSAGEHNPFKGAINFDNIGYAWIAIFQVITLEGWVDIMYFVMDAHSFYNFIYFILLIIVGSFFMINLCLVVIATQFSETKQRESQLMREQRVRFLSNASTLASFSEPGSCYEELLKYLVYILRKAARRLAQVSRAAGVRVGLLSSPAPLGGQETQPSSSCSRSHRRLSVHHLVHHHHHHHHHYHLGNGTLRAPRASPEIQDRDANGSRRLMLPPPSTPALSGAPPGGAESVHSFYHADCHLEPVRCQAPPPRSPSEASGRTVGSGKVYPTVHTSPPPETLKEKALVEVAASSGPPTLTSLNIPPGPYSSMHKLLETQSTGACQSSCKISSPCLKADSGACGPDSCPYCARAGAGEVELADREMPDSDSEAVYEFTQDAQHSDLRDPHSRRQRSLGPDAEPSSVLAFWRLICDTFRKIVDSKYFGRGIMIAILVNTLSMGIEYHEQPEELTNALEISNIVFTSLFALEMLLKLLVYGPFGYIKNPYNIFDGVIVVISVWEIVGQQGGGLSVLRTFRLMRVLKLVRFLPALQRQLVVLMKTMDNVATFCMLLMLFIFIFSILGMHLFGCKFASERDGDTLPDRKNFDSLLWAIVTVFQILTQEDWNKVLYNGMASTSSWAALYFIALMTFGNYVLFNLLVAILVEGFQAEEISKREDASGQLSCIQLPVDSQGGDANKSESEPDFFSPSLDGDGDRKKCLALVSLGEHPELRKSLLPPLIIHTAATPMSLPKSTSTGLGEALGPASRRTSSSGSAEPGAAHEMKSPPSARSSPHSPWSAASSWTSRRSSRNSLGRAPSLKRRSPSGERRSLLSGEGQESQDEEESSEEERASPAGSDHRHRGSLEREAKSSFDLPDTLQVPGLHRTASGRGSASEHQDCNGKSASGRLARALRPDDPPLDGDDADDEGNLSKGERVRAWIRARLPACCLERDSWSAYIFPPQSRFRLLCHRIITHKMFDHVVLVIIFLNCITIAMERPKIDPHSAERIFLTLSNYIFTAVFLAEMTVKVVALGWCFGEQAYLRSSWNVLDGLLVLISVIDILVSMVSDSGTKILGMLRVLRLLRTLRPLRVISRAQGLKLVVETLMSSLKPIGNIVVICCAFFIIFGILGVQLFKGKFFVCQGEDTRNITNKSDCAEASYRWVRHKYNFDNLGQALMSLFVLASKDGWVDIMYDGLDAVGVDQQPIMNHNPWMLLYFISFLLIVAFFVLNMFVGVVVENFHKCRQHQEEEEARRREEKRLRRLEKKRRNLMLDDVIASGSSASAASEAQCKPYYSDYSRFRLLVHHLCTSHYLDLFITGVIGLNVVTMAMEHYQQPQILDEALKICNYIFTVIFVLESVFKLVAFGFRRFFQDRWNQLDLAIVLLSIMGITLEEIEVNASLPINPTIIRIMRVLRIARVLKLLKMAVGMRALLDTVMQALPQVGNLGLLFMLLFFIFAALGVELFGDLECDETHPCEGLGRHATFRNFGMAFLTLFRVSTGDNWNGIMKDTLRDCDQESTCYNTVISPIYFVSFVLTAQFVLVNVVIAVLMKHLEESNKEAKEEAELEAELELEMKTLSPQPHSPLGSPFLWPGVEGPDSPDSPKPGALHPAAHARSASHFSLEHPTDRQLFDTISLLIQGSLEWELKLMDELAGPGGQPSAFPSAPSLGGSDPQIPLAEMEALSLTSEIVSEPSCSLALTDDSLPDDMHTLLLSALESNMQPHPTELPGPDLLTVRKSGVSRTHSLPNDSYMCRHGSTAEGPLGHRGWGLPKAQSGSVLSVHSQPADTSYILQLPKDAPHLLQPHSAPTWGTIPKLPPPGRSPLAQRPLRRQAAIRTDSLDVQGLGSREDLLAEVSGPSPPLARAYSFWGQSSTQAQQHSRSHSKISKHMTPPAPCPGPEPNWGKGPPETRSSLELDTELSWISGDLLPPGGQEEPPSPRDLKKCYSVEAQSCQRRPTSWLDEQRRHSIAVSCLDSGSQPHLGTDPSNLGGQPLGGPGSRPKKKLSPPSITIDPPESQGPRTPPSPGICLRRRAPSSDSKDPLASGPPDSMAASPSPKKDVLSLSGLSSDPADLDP
Outline: (§2)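 Whole-cell patch clamp on HEK293 cells expressing Cav3.1 or Cav3.2. T-type currents evoked every 15 s by a 50-ms step from −100 mV to −30 mV. External solution (mM): 140 NaCl, 2 CaCl₂, 10 HEPES, 10 glucose, pH 7.4.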

[3] = target: T2, Voltage-dependent T-type calcium channel subunit alpha-1H (Homo sapiens, UniProt O95180); assay: Inhibition of Cav3.2 alpha1H (unknown origin) expressed in HEK293 cells by whole-cell patch clamp method; format: cell-based; outline: as §2
T2 sequence (O95180 whole entry): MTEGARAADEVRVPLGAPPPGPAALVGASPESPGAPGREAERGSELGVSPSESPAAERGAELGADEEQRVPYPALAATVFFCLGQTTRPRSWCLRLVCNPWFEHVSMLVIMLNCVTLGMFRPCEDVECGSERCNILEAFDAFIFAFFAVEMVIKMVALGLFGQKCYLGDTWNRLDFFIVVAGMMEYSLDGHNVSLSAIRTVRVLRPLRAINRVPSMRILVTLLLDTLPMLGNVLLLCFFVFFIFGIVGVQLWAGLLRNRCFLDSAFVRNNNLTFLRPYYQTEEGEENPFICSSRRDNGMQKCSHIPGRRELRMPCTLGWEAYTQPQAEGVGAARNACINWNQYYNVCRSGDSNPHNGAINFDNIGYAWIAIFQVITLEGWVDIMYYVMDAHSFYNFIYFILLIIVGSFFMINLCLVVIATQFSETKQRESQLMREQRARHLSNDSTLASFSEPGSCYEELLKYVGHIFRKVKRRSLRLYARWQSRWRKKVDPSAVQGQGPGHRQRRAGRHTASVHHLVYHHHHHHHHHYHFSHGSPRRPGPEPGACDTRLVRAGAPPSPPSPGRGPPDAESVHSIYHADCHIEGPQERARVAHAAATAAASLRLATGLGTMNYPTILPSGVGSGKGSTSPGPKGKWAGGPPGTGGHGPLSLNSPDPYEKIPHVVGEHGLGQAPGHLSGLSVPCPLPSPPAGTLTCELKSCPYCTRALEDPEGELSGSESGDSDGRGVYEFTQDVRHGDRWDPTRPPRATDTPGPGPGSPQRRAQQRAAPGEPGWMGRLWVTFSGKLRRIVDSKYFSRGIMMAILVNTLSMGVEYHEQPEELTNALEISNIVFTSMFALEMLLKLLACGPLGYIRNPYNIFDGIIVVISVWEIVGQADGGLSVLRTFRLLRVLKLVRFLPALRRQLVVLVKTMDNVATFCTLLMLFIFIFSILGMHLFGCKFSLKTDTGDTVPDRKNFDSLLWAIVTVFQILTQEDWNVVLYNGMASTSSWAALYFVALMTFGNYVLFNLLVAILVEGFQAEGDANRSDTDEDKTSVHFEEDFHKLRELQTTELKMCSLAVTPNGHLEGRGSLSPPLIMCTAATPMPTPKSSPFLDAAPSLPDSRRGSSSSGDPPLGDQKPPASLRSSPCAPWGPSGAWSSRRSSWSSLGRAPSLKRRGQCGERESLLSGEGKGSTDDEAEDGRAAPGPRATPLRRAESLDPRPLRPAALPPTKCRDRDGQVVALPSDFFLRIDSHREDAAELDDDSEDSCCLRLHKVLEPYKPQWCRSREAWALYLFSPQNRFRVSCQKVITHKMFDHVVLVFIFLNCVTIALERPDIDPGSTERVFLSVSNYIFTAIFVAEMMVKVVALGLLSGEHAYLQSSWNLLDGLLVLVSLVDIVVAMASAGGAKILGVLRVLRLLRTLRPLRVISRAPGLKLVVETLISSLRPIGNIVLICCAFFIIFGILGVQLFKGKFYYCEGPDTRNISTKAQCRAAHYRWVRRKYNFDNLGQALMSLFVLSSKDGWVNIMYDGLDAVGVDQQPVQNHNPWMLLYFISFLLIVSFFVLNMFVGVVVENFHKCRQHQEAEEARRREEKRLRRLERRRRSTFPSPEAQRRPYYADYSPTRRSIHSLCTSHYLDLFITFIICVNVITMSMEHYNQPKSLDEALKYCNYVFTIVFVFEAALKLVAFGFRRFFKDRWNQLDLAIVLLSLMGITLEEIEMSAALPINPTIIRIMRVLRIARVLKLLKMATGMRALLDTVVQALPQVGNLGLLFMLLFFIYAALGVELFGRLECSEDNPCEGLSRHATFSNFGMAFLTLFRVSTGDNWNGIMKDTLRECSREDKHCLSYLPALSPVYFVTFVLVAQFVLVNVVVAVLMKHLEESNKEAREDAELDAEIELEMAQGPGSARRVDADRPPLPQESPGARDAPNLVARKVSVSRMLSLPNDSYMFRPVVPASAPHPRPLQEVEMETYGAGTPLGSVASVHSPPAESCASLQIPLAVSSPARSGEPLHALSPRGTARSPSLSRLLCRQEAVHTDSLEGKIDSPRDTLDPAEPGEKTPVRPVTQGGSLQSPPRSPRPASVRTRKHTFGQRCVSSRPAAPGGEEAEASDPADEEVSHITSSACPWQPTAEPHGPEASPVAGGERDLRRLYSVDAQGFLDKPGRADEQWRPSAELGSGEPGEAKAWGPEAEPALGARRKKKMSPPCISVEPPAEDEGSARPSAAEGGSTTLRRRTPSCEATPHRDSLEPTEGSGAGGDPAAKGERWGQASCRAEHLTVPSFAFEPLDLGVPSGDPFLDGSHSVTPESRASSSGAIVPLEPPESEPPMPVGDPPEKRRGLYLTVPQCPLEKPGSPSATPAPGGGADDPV

[4] = target: T2, Voltage-dependent T-type calcium channel subunit alpha-1H; assay: Inhibition of Cav3.2 alpha1H (unknown origin) expressed in HEK293 cells assessed as decrease in KCl-induced depolarization mediated intracellular Ca2+ level at 10 uM by fluo3/AM based high throughput screening assay relative to control; format: cell-based
Outline: (§3)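 HEK293 cells stably expressing Cav3.1 or Cav3.2 plated at 4 × 10⁴ cells/well and used the next day. Loaded 60 min at room temperature with […] fluo3/AM plus 0.001% Pluronic F-127 in HEPES-buffered saline (1.8 mM CaCl₂, pH 7.4). Ca²⁺ fluorescence read on FDSS6000 as % inhibition, compound at […].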

[5] = target: T1, Voltage-dependent T-type calcium channel subunit alpha-1G; assay: Inhibition of Cav3.1 alpha1G (unknown origin) expressed in HEK293 cells assessed as decrease in KCl-induced depolarization mediated intracellular Ca2+ level at 10 uM by fluo3/AM based high throughput screening assay relative to control; format: cell-based; outline: as §3
Homo sapiens = species: Homo sapiens; assay: Inhibition of N-type Ca2+ channel (unknown origin) at 10 uM by whole-cell patch clamp method relative to control
[6] = target: Voltage-gated inwardly rectifying potassium channel KCNH2 (Homo sapiens, UniProt Q12809); assay: Inhibition of human ERG expressed in CHOK1 cells by whole-cell patch clamp method; format: cell-based, CHO-K1
CYP1A2 = target: T3, CYP1A2 (Homo sapiens, UniProt P05177); assay: Inhibition of human CYP1A2 assessed as remaining activity at 10 uM using vivid CYP450 substrate measured after 15 mins by fluorescence assay relative to alpha-naphthoflavon; format: ADME; settings: probe vivid CYP450 substrate, read-out: Activity
T3 sequence (P05177 whole entry): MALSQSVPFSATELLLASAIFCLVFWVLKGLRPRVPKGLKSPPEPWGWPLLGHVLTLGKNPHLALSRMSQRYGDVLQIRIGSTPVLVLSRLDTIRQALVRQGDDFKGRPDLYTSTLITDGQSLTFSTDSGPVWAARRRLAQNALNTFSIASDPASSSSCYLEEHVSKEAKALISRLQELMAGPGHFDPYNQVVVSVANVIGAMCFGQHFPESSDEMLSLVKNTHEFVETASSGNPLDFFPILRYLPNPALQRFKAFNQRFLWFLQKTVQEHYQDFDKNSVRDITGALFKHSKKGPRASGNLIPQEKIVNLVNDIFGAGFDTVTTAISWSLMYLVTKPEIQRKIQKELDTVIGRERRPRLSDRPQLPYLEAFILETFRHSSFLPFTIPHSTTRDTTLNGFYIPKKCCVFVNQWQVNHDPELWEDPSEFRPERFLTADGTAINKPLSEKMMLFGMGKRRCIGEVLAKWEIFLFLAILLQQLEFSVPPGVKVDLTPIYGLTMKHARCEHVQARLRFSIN
Outline: (§4)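 Vivid fluorescence CYP assay: test compound at […] in water, mixed with BACULOSOMES master pre-mix and regeneration system, preincubated 15 min at 37 °C. Reaction started with Vivid substrate and NADPH. Remaining activity read by fluorescence as % of control, triplicate, mean ± SD. Isoform-specific reference inhibitors: α-naphthoflavone (1A2), sulfaphenazole (2C9), quinidine (2D6), ketoconazole (3A4).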

CYP2D6 = CYP2D6 (Homo sapiens, UniProt P10635); assay: Inhibition of human CYP2D6 assessed as remaining activity at 10 uM using vivid CYP450 substrate measured after 15 mins by fluorescence assay relative to quinidine; format: ADME; settings: probe vivid CYP450 substrate, read-out: Activity; outline: as §4
CYP2C9 = CYP2C9 (Homo sapiens, UniProt P11712); assay: Inhibition of human CYP2C9 assessed as remaining activity at 10 uM using vivid CYP450 substrate measured after 15 mins by fluorescence assay relative to sulfaphenazol; format: ADME; settings: probe vivid CYP450 substrate, read-out: Activity; outline: as §4
CYP3A4 = CYP3A4 (Homo sapiens, UniProt P08684); assay: Inhibition of human CYP3A4 assessed as remaining activity at 10 uM using vivid CYP450 substrate measured after 15 mins by fluorescence assay relative to ketoconazole; format: ADME; settings: probe vivid CYP450 substrate, read-out: Activity; outline: as §4
[7] = Metabolic stability in human liver microsomes assessed as compound remaining at 1 uM in presence of NADPH as cofactor by LC-MS/MS method; format: ADME; settings: read-out: Stability
Outline: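 Pooled mixed-gender human liver microsomes incubated with compound at 37 °C with NADPH as cofactor. Result given as % parent compound remaining.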

Rattus norvegicus [8] = assay: Antineuropathic pain activity in rat spinal nerve ligation model assessed as effect on mechanical allodynia by measuring frequency of paw withdrawal at 100 mg/kg, po measured at 1 hr relative to control; format: functional; outline: as §1
Rattus norvegicus [9] = assay: Antineuropathic pain activity in rat spinal nerve ligation model assessed as effect on cold allodynia by measuring frequency of paw withdrawal at 100 mg/kg, po measured at 1 hr relative to control; format: functional; outline: as §1
Rattus norvegicus [10] = assay: Antineuropathic pain activity in rat spinal nerve ligation model assessed as effect on cold allodynia by measuring frequency of paw withdrawal at 100 mg/kg, po measured at 1 hr relative to gabapentin; format: functional; outline: as §1
Rattus norvegicus [11] = assay: Poteny index, ratio of test compound to gabapentin antineuropathic pain activity in rat spinal nerve ligation model assessed as effect on mechanical allodynia by measuring frequency of paw withdrawal at 100 mg, po measured after 1 hr; format: functional
Rattus norvegicus [12] = assay: Poteny index, ratio of test compound to mibefradil antineuropathic pain activity in rat spinal nerve ligation model assessed as effect on mechanical allodynia by measuring frequency of paw withdrawal at 100 mg, po measured after 1 hr; format: functional
Rattus norvegicus [13] = assay: Antineuropathic pain activity in rat spinal nerve ligation model assessed as effect on mechanical allodynia by measuring frequency of paw withdrawal at 100 mg/kg, po measured at 3 hrs relative to control; format: functional; outline: as §1
Rattus norvegicus [14] = assay: Antineuropathic pain activity in rat spinal nerve ligation model assessed as effect on mechanical allodynia by measuring frequency of paw withdrawal at 100 mg/kg, po measured at 5 hrs relative to control; format: functional; outline: as §1
Rattus norvegicus [15] = assay: Antineuropathic pain activity in rat spinal nerve ligation model assessed as effect on mechanical allodynia by measuring frequency of paw withdrawal at 100 mg/kg, po measured at 3 hrs relative to gabapentin; format: functional; outline: as §1
Rattus norvegicus [16] = assay: Antineuropathic pain activity in rat spinal nerve ligation model assessed as effect on mechanical allodynia by measuring frequency of paw withdrawal at 100 mg/kg, po measured at 5 hrs relative to gabapentin; format: functional; outline: as §1
Rattus norvegicus [17] = assay: Antineuropathic pain activity in rat spinal nerve ligation model assessed as effect on cold allodynia by measuring frequency of paw withdrawal at 100 mg/kg, po measured at 3 hrs relative to control; format: functional; outline: as §1
Rattus norvegicus [18] = assay: Antineuropathic pain activity in rat spinal nerve ligation model assessed as effect on cold allodynia by measuring frequency of paw withdrawal at 100 mg/kg, po measured at 5 hrs relative to control; format: functional; outline: as §1
Rattus norvegicus [19] = assay: Antineuropathic pain activity in rat spinal nerve ligation model assessed as effect on cold allodynia by measuring frequency of paw withdrawal at 100 mg/kg, po measured at 3 hrs relative to gabapentin; format: functional; outline: as §1
Rattus norvegicus [20] = assay: Antineuropathic pain activity in rat spinal nerve ligation model assessed as effect on cold allodynia by measuring frequency of paw withdrawal at 100 mg/kg, po measured at 5 hrs relative to gabapentin; format: functional; outline: as §1

`CC(C)Cc1cc(CNS(=O)(=O)c2ccccc2)nn1-c1ccccc1` showed an MPE (Rattus norvegicus [1]) of 416.59%, an IC50 [2] of 5.65 µM and an IC50 [3] of 5.8 µM. The inhibition [4] was 63.9%, the inhibition [5] was 61.4% and the inhibition (Homo sapiens) was 38.2%. The IC50 [6] was 21 µM, the activity at 0.25 h, 10 µM (CYP1A2) was 36.6% and the activity at 0.25 h, 10 µM (CYP2D6) was 208%. For the same compound, the activity at 0.25 h, 10 µM (CYP2C9) was 38.4%, the activity at 0.25 h, 10 µM (CYP3A4) was 69.6% and the remaining at 1 µM [7] was 13.9%. The MPE (Rattus norvegicus [8]) was 45.95%, the MPE (Rattus norvegicus [9]) was 103.9% and the MPE (Rattus norvegicus [10]) was 236.08%. For the same compound, the Ratio (Rattus norvegicus [11]) was 3, the Ratio (Rattus norvegicus [12]) was 3 and the MPE (Rattus norvegicus [13]) was 36.45%. For the same compound, the MPE (Rattus norvegicus [14]) was 30.91%, the MPE (Rattus norvegicus [15]) was 64.01% and the MPE (Rattus norvegicus [16]) was 68.26%. For the same compound, the MPE (Rattus norvegicus [17]) was 81.73%, the MPE (Rattus norvegicus [18]) was 74.17% and the MPE (Rattus norvegicus [19]) was 101.52%. For the same compound, the MPE (Rattus norvegicus [20]) was 169.88%.
